From ChEMBL document CHEMBL5625195, “Identification of novel tetrahydroquinoxaline derived phenyl ureas as modulators of the hepatitis B virus nucleocapsid assembly” (Eur J Med Chem, 2023) come the findings set out here.

The subject of series [1] is Hepatitis B virus. Briefly: Antiviral activity against HBV infected in AML12HBV10 cells assessed as change in core protein at 1 to 5 uM after 2 days by Northern blot hybridization. It counts as functional, organism-based. As to conditions: dose 1-5 µM, time 2.0 day. The method in brief:
(§1)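 AML12HBV10 cells in 24-well plates were kept with or without tetracycline for 24 h. Tet-maintained cells served as the no-pgRNA negative control. Cells were then mock (DMSO) or compound treated for 48 h. Total viral RNA and encapsidated pgRNA were read by Northern blot with rRNA as loading control. Core protein was read by Western blot (C-terminal 14-residue antibody, β-actin control), capsids by native particle gel assay, and replication intermediates by Southern blot.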

Series [2] relates to Hepatitis B virus. Put plainly: Antiviral activity against HBV infected in AML12HBV10 cells assessed as decrease in viral DNA replication at 1 to 5 uM after 2 days by Northern blot hybridization. It counts as functional, organism-based. As to conditions: dose 1-5 µM, time 2.0 day. The method in brief: as §1
The test system of series [3] is Hepatitis B virus. Briefly: Antiviral activity against HBV infected in AML12HBV10 cells assessed as decrease in encapsidated pgRNA at 1 to 5 uM after 2 days by Northern blot hybridization. It is filed as functional, organism-based. As to conditions: dose 1-5 µM, time 2.0 day. An outline of the steps:
(§2)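 AML12HBV10 cells were induced by tetracycline withdrawal for 24 h, then mock (DMSO) or compound treated for 48 h, with tetracycline-maintained cells as negative control. Encapsidated pgRNA was detected by Northern blot hybridization, using ribosomal RNA as loading control.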

Series [4] relates to Hepatitis B virus. Put plainly: Antiviral activity against HBV infected in AML12HBV10 cells assessed as decrease in capsid assembly at 1 to 5 uM after 2 days by Northern blot hybridization. It counts as functional, organism-based. The following applies: dose 1-5 µM, time 2.0 day. An outline of the steps:
(§3)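 AML12HBV10 cells (mouse hepatocyte line carrying tetracycline-inducible, envelope-deficient HBV genome) in 24-well plates. Tetracycline was removed for 24 h before treatment; tetracycline-maintained cells served as negative control. Cells were mock (DMSO) or compound treated for a further 48 h. Intracellular capsids and core-associated DNA were resolved by native agarose gel particle assay.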

The test system of series [5] is Hepatitis B virus. Put plainly: Antiviral activity against HBV infected in AML12HBV10 cells assessed as reduction viral replication incubated for 48 hrs. It counts as functional, organism-based. The following applies: AML12HBV10, 48 h. An outline of the steps: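 AML12HBV10 cells were seeded at 2 x 10^4 per well without tetracycline. After one day, 2-fold serial dilutions (10 μM to 0.08 μM) were applied for 48 h. Lysates were denatured, neutralized and dot-blotted, then hybridized with a 32P-labelled riboprobe specific for HBV minus-strand DNA and read by phosphorimager. EC50 was the concentration reducing HBV DNA by 50%.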

Series [6] relates to Hepatitis B virus. Put plainly: Antiviral activity against HBV infected in AML12HBV10 cells assessed as change in total viral RNA at 1 to 5 uM after 2 days by Northern blot hybridization. It is filed as functional, organism-based. As to conditions: dose 1-5 µM, time 2.0 day. An outline of the steps:
as §1

The test system of another series is AML12. Briefly: (§4) Cytotoxicity against mouse AML12 cells assessed as reduction in cell viability incubated for 48 hrs by MTT assay. It counts as toxicity, cell-based. As to conditions: aml12, 48 h. The method in brief: (§5)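 Stable AML12HBV10 hepatocytes (AML12-derived), cultured without tetracycline, were exposed to 2-fold serial dilutions (50 μM to 1.56 μM) for 48 h. Viability was inspected microscopically and quantified by MTT. CC50 was the concentration lowering viability by 50%.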
For orientation: Formazan colour is commonly taken as a measure of viable cells.

In series [7] the test system is Hepatitis B virus. Briefly: Antiviral activity against HBV infected in AML12HBV10 cells assessed as change in capsids at 1 uM after 2 days by Northern blot hybridization. It is filed as functional, organism-based. The following applies: time 2.0 day. An outline of the steps:
as §3

Series [8] relates to Hepatitis B virus. Briefly: Antiviral activity against HBV infected in AML12HBV10 cells assessed as change in encapsidated pgRNA at 1 uM after 2 days by Northern blot hybridization. It counts as functional, organism-based. The following applies: time 2.0 day. An outline of the steps: as §2
Series [9] concerns Hepatitis B virus. Put plainly: Antiviral activity against HBV infected in AML12HBV10 cells assessed as change in core protein at 1 uM after 2 days by Northern blot hybridization. It counts as functional, organism-based. As to conditions: time 2.0 day. An outline of the steps: as §1
Series [10] deals with Hepatitis B virus. Briefly: Antiviral activity against HBV infected in AML12HBV10 cells assessed as change in total viral RNA at 1 uM after 2 days by Northern blot hybridization. It is filed as functional, organism-based. As to conditions: time 2.0 day. The method in brief: as §1
The subject of series [11] is Hepatitis B virus. Briefly: Antiviral activity against HBV infected in AML12HBV10 cells assessed as change in capsid associated viral DNA at 1 uM after 2 days by Northern blot hybridization. It counts as functional, organism-based. As to conditions: time 2.0 day. An outline of the steps: as §3
The subject of series [12] is Hepatitis B virus. Briefly: Antiviral activity against HBV infected in AML12HBV10 cells assessed as change in DNA replication intermediates at 1 uM after 2 days by Northern blot hybridization. It is filed as functional, organism-based. As to conditions: time 2.0 day. An outline of the steps:
as §1

Series [13] is described as follows: as §4. It counts as toxicity, cell-based. The following applies: AML12 cells. The method in brief: as §5
Series [14] concerns Hepatitis B virus. Put plainly: Antiviral activity against HBV infected in AML12HBV10 cells assessed as decrease in capsid assembly at 2 uM after 2 days by Northern blot hybridization. It counts as functional, organism-based. The following applies: time 2.0 day. An outline of the steps: as §3
Series [15] deals with Hepatitis B virus. Briefly: Antiviral activity against HBV infected in AML12HBV10 cells assessed as reduction in encapsidated pgRNA at 2 uM after 2 days by Northern blot hybridization. It counts as functional, organism-based. As to conditions: time 2.0 day. An outline of the steps: as §2
Series [16] deals with Hepatitis B virus. Put plainly: Antiviral activity against HBV infected in AML12HBV10 cells assessed as reduction in viral DNA replication at 2 uM after 2 days by Northern blot hybridization. It is filed as functional, organism-based. As to conditions: time 2.0 day. An outline of the steps:
as §1

Series [17] concerns Hepatitis B virus. Put plainly: Antiviral activity against HBV infected in AML12HBV10 cells assessed as accumulation of capsid at 5 uM after 2 days by Northern blot hybridization. As to conditions: time 2.0 day. It counts as functional, organism-based. The method in brief:
as §3

For series [18], the system named is Hepatitis B virus. Briefly: Antiviral activity against HBV infected in AML12HBV10 cells assessed as reduction in encapsidated pgRNA at 5 uM after 2 days by Northern blot hybridization. It counts as functional, organism-based. As to conditions: time 2.0 day. The method in brief: as §2
The test system of series [19] is Hepatitis B virus. Briefly: Antiviral activity against HBV infected in AML12HBV10 cells assessed as reduction in viral DNA replication at 5 uM after 2 days by Northern blot hybridization. It counts as functional, organism-based. The following applies: time 2.0 day. The method in brief: as §1

pEC50: −log10 of the molar value. Calls of active or inactive are those of the source. The calls are words filed in the database; no cut-off is given here. A value given as a limit tells only on which side of the number the result lay.

As a reminder, the pEC50 is −log10 of the EC50, conventionally taken in molar units. Usually CC50 stands for the concentration giving 50% cytotoxicity. Turning to `O=C(Nc1ccc(F)c(Cl)c1)N1CCNc2ccccc21`, the result with Hepatitis B virus [1] and in the series with Hepatitis B virus [6] was inactive. For the same molecule, the outcome in the series on Hepatitis B virus [2], in the series on Hepatitis B virus [3] and in the series with Hepatitis B virus [4] was Active. Also, in the series on Hepatitis B virus [5], the pEC50 was 6.29. In addition, the 50% cytotoxic concentration (CC50) in the series with AML12 was greater than 100 µM.
For `C=C1[C@H](CO)[C@@H](O)C[C@@H]1n1cnc2c(=O)[nH]c(N)nc21`, the result in the series on Hepatitis B virus [7], in the series with Hepatitis B virus [8], with Hepatitis B virus [9] and in the series with Hepatitis B virus [10] was inactive. Also, the outcome in the series on Hepatitis B virus [11] and in the series on Hepatitis B virus [12] was Active.
As to `O=C(Nc1ccc(F)c(Cl)c1)N1CCN(C(=O)Nc2ccc(F)c(Cl)c2)c2ccccc21`, the result in the series on Hepatitis B virus [1] and in the series on Hepatitis B virus [6] was inactive. Moreover, the result in the series on Hepatitis B virus [2], in the series with Hepatitis B virus [3] and in the series on Hepatitis B virus [4] was Active. The negative logarithm of the EC50 (pEC50) in the series with Hepatitis B virus [5] was 6.00. The CC50 at 48 h in series [13] was greater than 12.5 µM.
For the molecule `COC(=O)C1=C(C)NC(c2ncc(F)cc2F)=N[C@H]1c1ccc(F)cc1Cl`, the outcome with Hepatitis B virus [14], in the series with Hepatitis B virus [15], in the series with Hepatitis B virus [16] and in the series with Hepatitis B virus [17] was Active.
Turning to `CCC(C)NS(=O)(=O)c1ccc(F)c(C(=O)Nc2ccc(F)c(F)c2)c1` (stereo unspecified), the outcome in the series with Hepatitis B virus [18] and in the series on Hepatitis B virus [19] was Active.
